Experimental data: paper PMC3406267 (The Open Medicinal Chemistry Journal, 2012)

Tests used:
CB2R [1] = molecular target: CB2R (Mus musculus, UniProt P47936); experiment: Radioligand binding, CB2R, [3H]-CP-55,940 competition in mouse spleen homogenate
CB1R = CB1R (Mus musculus, UniProt P47746); experiment: Radioligand binding, CB1R, [3H]-CP-55,940 competition in mouse brain
[2] = test system: P-ERK 1/2 expression in HL-60 cells selectively expressing CB2R; conditions: cited from earlier work
CB2 = conditions: Fig. 2 and introduction; cited from earlier work
CB2R [3] = conditions: CB2R-mediated gastrointestinal assays; cited from earlier work
[4] = test system: P-ERK 1/2 expression in HL-60 cells selectively expressing CB2R; experiment: P-ERK 1/2 expression; format: cell-based, human
How it was run: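 HL-60 cells grown at 37 °C, 5% CO2, in RPMI 1640 with 10% heat-inactivated FBS, 25 mM HEPES, 2.5 mM pyruvate and gentamicin, and used at 80% confluency. Compounds were given in medium with 1% DMSO for 15 min, with or without 75 nM AM630 added 5 min before. Lysates (HEPES pH 7.9, 4 °C) were western-blotted for P-ERK1/2. Values are % of vehicle, five separate experiments, ±SEM.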

Sequence of CB2R (Mus musculus, UniProt P47936) (P47936 whole entry): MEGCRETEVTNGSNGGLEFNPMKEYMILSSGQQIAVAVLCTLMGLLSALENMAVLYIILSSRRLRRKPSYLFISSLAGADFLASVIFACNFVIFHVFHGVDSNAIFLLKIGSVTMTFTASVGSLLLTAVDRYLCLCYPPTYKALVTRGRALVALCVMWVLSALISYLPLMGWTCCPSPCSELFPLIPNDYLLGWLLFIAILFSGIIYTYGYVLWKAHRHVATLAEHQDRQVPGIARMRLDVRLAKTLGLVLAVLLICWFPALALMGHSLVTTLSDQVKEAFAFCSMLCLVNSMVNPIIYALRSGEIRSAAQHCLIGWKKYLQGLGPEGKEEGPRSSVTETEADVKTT
Sequence of CB1R (P47746 whole entry): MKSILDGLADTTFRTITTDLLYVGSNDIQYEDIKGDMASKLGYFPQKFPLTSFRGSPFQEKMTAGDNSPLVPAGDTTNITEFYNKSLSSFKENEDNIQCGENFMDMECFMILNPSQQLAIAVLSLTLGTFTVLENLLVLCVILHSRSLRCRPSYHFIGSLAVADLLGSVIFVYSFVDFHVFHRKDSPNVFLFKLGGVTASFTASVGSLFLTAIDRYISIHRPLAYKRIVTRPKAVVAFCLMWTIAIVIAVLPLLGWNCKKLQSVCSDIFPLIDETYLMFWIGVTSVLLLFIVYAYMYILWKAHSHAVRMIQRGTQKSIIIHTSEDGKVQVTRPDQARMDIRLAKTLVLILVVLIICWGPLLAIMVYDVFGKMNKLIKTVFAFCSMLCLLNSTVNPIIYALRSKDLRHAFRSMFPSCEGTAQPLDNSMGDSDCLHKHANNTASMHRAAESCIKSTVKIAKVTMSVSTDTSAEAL

Cc1cc2c(cc1Cl)-c1c(c(C(=O)NC3CCCCCC3)nn1-c1ccc(Cl)cc1Cl)C2 [Compound 16, N-Cycloheptyl-7-chloro-1-(2,4-dichlorophenyl)-6-methyl-1,4-dihydroindeno[1,2-c]pyrazole-3-carboxamide]
Ki (CB2R [1]): 1520 ± 1240 nM | Ki (CB1R): 3750 ± 1250 nM

Cc1cc2c(cc1Cl)-c1c(c(C(=O)NC3C4CC5CC(C4)CC3C5)nn1-c1ccc(Cl)cc1Cl)C2 (stereo not drawn) [Compound 11, N-Adamant-2-yl-7-chloro-1-(2,4-dichlorophenyl)-6-methyl-1,4-dihydroindeno[1,2-c]pyrazole-3-carboxamide]
Ki (CB2R [1]): 275 ± 25 nM | Ki (CB1R): 4620 ± 857 nM

Cc1ccc2c(c1)Cc1c(C(=O)NN3CCCCC3)nn(-c3ccc(Cl)cc3Cl)c1-2 [Compound 2, 1-(2,4-dichlorophenyl)-6-methyl-N-(piperidin-1-yl)-1,4-dihydroindeno[1,2-c]pyrazole-3-carboxamide]
CB2 intrinsic activity in vitro [2]: CB2 agonist activity in vitro

Cc1cc2c(cc1Cl)-c1c(c(C(=O)NC3CC4CCC3(C)C4(C)C)nn1-c1ccc(Cl)cc1Cl)C2 (stereo not drawn) [Compound 6, N-Bornyl-7-chloro-1-(2,4-dichlorophenyl)-6-methyl-1,4-dihydroindeno[1,2-c]pyrazole-3-carboxamide]
Ki (CB2R [1]): 474 ± 25 nM | Ki (CB1R): 2670 ± 167 nM

Cc1cc2c(cc1Cl)-c1c(c(C(=O)N[C@H]3CC[C@H](C)CC3)nn1-c1ccc(Cl)cc1Cl)C2 [Compound 14, Trans-N-(4-Methylcyclohexyl)-7-chloro-1-(2,4-dichlorophenyl)-6-meth-yl-1,4-dihydroindeno[1,2-c]pyrazole-3-carboxamide]
Ki (CB2R [1]): 325 ± 53 nM | Ki (CB1R): > 5000 nM

Cc1cc2c(cc1Cl)-c1c(c(C(=O)Nc3cccc4ccccc34)nn1-c1ccc(Cl)cc1Cl)C2 [Compound 18, N-(Naphthalen-1-yl)-7-chloro-1-(2,4-dichlorophenyl)-6-methyl-1,4-dihydroindeno[1,2-c]pyrazole-3-carboxamide]
Ki (CB2R [1]): 1130 ± 125 nM | Ki (CB1R): > 5000 nM

Cc1cc2c(cc1Cl)-c1c(c(C(=O)NC(C)c3cccc4ccccc34)nn1-c1ccc(Cl)cc1Cl)C2 (stereo not drawn) [Compound 19, N-(1-(1-Naphthyl)ethyl)-7-chloro-1-(2,4-dichlorophenyl)-6-methyl-1,4-dihydroindeno[1,2-c]pyrazole-3-carboxamide]
Ki (CB2R [1]): 2400 ± 400 nM | Ki (CB1R): > 5000 nM

5-(4-chloro-3-methylphenyl)-1-(4-methylbenzyl)-N-fenchyl-1H-pyrazole-3-carboxamide [Compound 1]
selectivity ratio KiCB1/KiCB2 of SR144528 (CB2): > 600 | in vivo CB2R antagonist activity (CB2R [3]): remarkable in vivo CB2R antagonist activity

Cc1cc2c(cc1Cl)-c1c(c(C(=O)NC34CC5CC(CC(C5)C3)C4)nn1-c1ccc(Cl)cc1Cl)C2 [Compound 10, N-Adamant-1-yl-7-chloro-1-(2,4-dichlorophenyl)-6-methyl-1,4-dihydroindeno[1,2-c]pyrazole-3-carboxamide]
Ki (CB2R [1]): 425 ± 95 nM | Ki (CB1R): 1300 ± 347 nM

Cc1cc2c(cc1Cl)-c1c(c(C(=O)NC3CC(C)CCC3C(C)C)nn1-c1ccc(Cl)cc1Cl)C2 (stereo not drawn) [Compound 9, N-Menthyl-7-chloro-1-(2,4-Dichlorophenyl)-6-methyl-1,4-dihydroindeno[1,2-c]pyrazole-3-carboxamide]
Ki (CB2R [1]): 3100 ± 283 nM | Ki (CB1R): 1250 ± 359 nM

Cc1c(C(=O)c2cccc3ccccc23)c2cccc3c2n1[C@H](CN1CCOCC1)CO3 [WIN 55,212-2]
P-ERK 1/2 expression, percentage of increment versus vehicle ([4]; 75 nM (dose of maximum effect), 15 min exposure): +83.2 ± 18.9% | Effect on P-ERK 1/2 expression after 5 min pre-treatment with CB2 antagonist AM630 ([4]; AM630 75 nM, agonist at dose of maximum effect, 15 min): counteracted | P-ERK 1/2 expression in treated HL-60 cells versus vehicle ([4]; western blot, 15 min exposure): significant increase

Cc1cc2c(cc1Cl)Cc1c(C(=O)NC34CC5CC(CC(C5)C3)C4)nn(-c3ccc(Cl)cc3Cl)c1-2 [Compound 24, N-Adamant-1-yl-6-chloro-1-(2,4-dichlorophenyl)-7-methyl-1,4-dihydroindeno[1,2-c]pyrazole-3-carboxamide]
Ki (CB2R [1]): 1350 ± 813 nM | Ki (CB1R): 4750 ± 20 nM
